# Screening results (PubChem)
# In the library only some 0.55% were active in any assay of this set; here they are far more common.
# OXTR potentiate – potentiates the human oxytocin receptor response | CHO-OTR cells, Fluo-8 calcium fluorescence, potentiator mode; 0% = oxytocin EC15, 100% = EC100 | activation, % at 3 µM | 320,000 tested, 0.061% active | AID 2445;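 active means activation above that plate's cutoff, the mean activation of tested compounds plus 3 SD, cut at about 6.6% in these data, passing the limit was not always enough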;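 further: 100% uses oxytocin at 75 nM as the full agonist control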
#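 assay system = CHO-OTR cells, human receptor | schedule = compound 6 min at room temperature before oxytocin, 100 s read | detection = Fluo-8 intracellular calcium fluorescence, ex 470-495, em 515-575 nm | evaluation = normalized max/min fluorescence ratio, % activation | control set = EC15 oxytocin alone as 0%, 75 nM oxytocin (EC100) as 100%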
# V1aR counter – V1a receptor agonism, counter-screen for OXTR agonists. AID 2797. activation, % at 3 µM. 320,000 tested, 0.25% active. CHO-V1R cells, Fluo-8 calcium fluorescence, agonist mode; 0% DMSO, 100% 3 nM vasopressin. P37288;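 active means activation above the mean activation of all tested compounds plus 3 SD, per screening run, cut at about 20% in these data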;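 further: signal is peak over basal fluorescence ratio across a 100 second FLIPR read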
# TRPN1 ag – agonists of zebrafish TRPN1 channel. AID 1424. HEK293 zebrafish TRPN1-YFP, Fluo-8 calcium fluorescence; 100% = response to 87 µM carbachol. 220,000 tested, 0.18% active. activation, % at 3 µM;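 active means activation above its plate's cutoff, the mean activation of test wells on that plate plus 3 SD, cut at about 19% in these data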;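 further: 0% = DMSO alone and 100% = 87 µM carbachol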
#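 Control set: carbachol 87 µM as high control, DMSO as low control; system: HEK293 stable line with zebrafish TRPN1-YFP; read-out: % activation versus carbachol response; detection: intracellular calcium fluorescence with Fluo-8; doses: single test compound dose, 3 µM nominal, 0.3% DMSO; schedule: dye 1 h 37 °C plus 30 min RT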
# TRPML3 ag – activates the human TRPML3 channel; HEK293 TRPML3-YFP, Fluo-8 calcium fluorescence; 100% = the carbachol control signal; 220,000 tested, 0.29% active; AID 1448; activation, % at 3 µM; Q8TDD5;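 active means activation above its plate's cutoff, the mean activation of the plate's test wells plus 3 SD, cut at about 12% in these data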;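 further: 0% = DMSO only wells and 100% = carbachol wells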
# Target sequence (Q8TDD5 whole entry, looked up): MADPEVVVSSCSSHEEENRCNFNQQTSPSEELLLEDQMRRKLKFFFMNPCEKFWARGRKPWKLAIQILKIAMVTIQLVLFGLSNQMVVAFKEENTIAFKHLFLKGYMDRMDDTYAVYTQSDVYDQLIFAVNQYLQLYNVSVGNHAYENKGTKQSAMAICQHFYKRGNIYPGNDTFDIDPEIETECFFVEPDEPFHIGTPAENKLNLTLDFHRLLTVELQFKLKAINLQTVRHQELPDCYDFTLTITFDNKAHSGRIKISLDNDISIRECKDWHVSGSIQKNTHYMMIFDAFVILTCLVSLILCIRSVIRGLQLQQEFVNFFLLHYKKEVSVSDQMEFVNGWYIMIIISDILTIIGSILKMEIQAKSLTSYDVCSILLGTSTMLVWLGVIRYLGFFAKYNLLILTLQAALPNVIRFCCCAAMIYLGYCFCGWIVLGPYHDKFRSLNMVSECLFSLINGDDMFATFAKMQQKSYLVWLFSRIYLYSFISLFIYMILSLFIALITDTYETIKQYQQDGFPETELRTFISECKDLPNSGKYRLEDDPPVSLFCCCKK
#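 Test system: HEK293 cells stably carrying human TRPML3-YFP; Doses: single dose, 3 µM final nominal compound, 0.3% DMSO final; Schedule: dye loading 1 h 37 °C then 30 min ambient, 125 s read; Technique: Fluo-8 calcium fluorescence; Benchmarks: high control carbachol 87 µM, low control DMSO.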
# OXTR ag – activates the human oxytocin receptor; P30559; CHO-OTR cells, Fluo-8 calcium fluorescence; normalized: DMSO 0%, oxytocin 100%; activation, % at 3 µM; 320,000 tested, 0.32% active;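 active means activation above the mean of all tested compounds plus 3 SD, cutoff set per screening run, cut at about 20% in these data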;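 further: peak over basal fluorescence ratio from a 100 s FLIPR kinetic read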
# Starred values were filed as active, the others as inactive; . = no result given.
SMILES,OXTR potentiate,V1aR counter,TRPN1 ag,TRPML3 ag,OXTR ag
CC(NC(=O)Nc1ccc([N+](=O)[O-])cc1)C(c1cccs1)N1CCCC1 (configuration not stated),-16,55*,0,1,33*
Cc1[nH]n(-c2ccccc2)c(=S)c1C=Nc1cccc([N+](=O)[O-])c1,-1,6,0,0,0
CC(=O)OCC1O[C@@H](O[C@@H]2C[C@H]3C(C)(C)[C@H](OC(C)=O)CC[C@]3(C)[C@H]3CC[C@]45C[C@]4(CC[C@H]5[C@@H](C)C[C@@H](O)[C@H](O)C(C)(C)O)[C@@]32C)[C@H](O)[C@@H](O)[C@@H]1O (some centres not stated),-18,87*,1,0,69*
CCOc1cc(CNCCc2ccc(S(N)(=O)=O)cc2)cc(Cl)c1OCc1ccccc1,-14,22*,4,2,37*
Cc1ccc(C(=O)Nc2ccccc2N2CCCC2)s1,9,0,.,.,-2
COc1ccc(S(=O)(=O)N2CC3C4C=CC(C4)C3C2)cc1 (configuration not stated),-7,0,1,56*,-1
CCCCC/C=C\C/C=C\C/C=C\C/C=C\CCCC(=O)O,9.6*,-1,.,.,-1
O=C(NNC(=S)NC(=O)c1ccc(Br)cc1)c1cccc([N+](=O)[O-])c1,-25,64*,.,.,31*
N#Cc1cc2nc(O)c(O)nc2cc1[N+](=O)[O-],-7,-1,.,.,0
Cc1ccc(NC(=O)Nc2cccc([N+](=O)[O-])c2)cc1F,-13,8,23*,12*,16
Cc1ccc(/C=C2\CCC3=C2OC(N)=C(C#N)C3c2ccc(C)cc2)cc1 (configuration not stated),-24,43*,14,7,23*
Cc1ccc(N=Cc2sc(O)c3ccccc23)cc1,-14,37*,13,8,29*
Cc1ccc(NC(=O)N2CCCC2C(=O)Nc2c(C)cc(C)cc2C)cc1 (configuration not stated),2,-1,.,.,-1
N#Cc1c(-c2ccccc2Cl)cc(C2CC2)nc1N,-8,30*,-1,-1,36*
CSCCC(NC(=O)c1ccco1)C(=O)OC(C)C(=O)NC(=O)NC1CCCCC1 (configuration not stated),-15,6,121*,62*,2
O=C(NCc1ccc(F)cc1)c1cccc2c1C(=O)c1ccc(N3CCC(Cc4ccccc4)CC3)cc1S2(=O)=O,-12,27*,.,.,20*
C=CCNc1ncnc2c1[nH]c1ccccc12,-9,5,6,0,6
COc1cc(/C=C2/SC(=S)N(Cc3ccccc3)C2=O)ccc1O,-5,36*,.,.,28*
Nc1nc(C2CC2)c(Sc2sc(N)nc2C2CC2)s1,-22,25*,1,1,25*
Cc1ccc2[nH]c(C(=O)N/N=C/c3ccccc3C(=O)O)c(-c3ccccc3)c2c1,-7,1,.,.,0
O=C(Nc1ccccc1)Nc1ccc(Cl)c(S(=O)(=O)N2CCOCC2)c1,-13,14,23*,13*,17
CCn1nnnc1SCC(=O)Nc1ccc(OC)cc1,-12,0,-2,1,0
O=C(CSCc1ccc(Cl)cc1)Nc1cc([N+](=O)[O-])ccc1O,-13,13,25*,18*,17
Cc1cccc(N2C(=O)C(O)=C(C(=O)c3cccs3)C2c2ccc(C(C)C)cc2)n1 (configuration not stated),-14,33*,-1,1,33*
CC1=C/C(=C\C=C(C#N)C#N)N(C)c2ccccc21,-9,32*,27*,17*,23*
SMILES,OXTR potentiate,V1aR counter,TRPN1 ag,TRPML3 ag,OXTR ag
S=C(NCCCN1CCOCC1)N(Cc1ccccc1)Cc1ccccc1,-5,3,.,.,3
Nn1c(SCC(=O)Nc2cccnc2Cl)nnc1-c1ccccc1,-2,0,.,.,0
CC1CCCC(NC(=O)CN2CCN(S(=O)(=O)c3cccs3)CC2)C1C (configuration not stated),-1,2,.,.,3
Cc1ccc(C)c(NC(=O)c2ccccc2NS(=O)(=O)c2cc([N+](=O)[O-])ccc2C)c1,-15,8,27*,18*,10
Cc1onc(-c2ccccc2)c1C(=O)Nc1nnc(C(C)C)s1,-1,0,.,.,-1
O=c1[nH]c2ccccc2nc1/C=C(\O)c1cccs1,-15,29*,11,5,23*
COC(=O)c1cc2c(C)c(C)c3ccccn3c-2c1C(=O)OC,-19,1,0,1,-2
CCS(=O)(=O)Nc1ccc(C2=NN(C(=O)c3ccco3)C(c3ccc(C)cc3)C2)cc1 (configuration not stated),11*,0,-1,-1,-1
COc1cccc(-n2cnc3scc(-c4cccs4)c3c2=O)c1,-8,-1,-2,-1,-2
CCNc1ccc2noc3c2c1C(=O)c1ccccc1-3,-11,78*,2,3,110*
CCOC(=O)c1c(C)nc(C)c(C(=O)OCC)c1-c1ccccc1,-2,-2,-1,-1,-1
Nc1nonc1-n1nnc(C(=O)N/N=C/c2cccnc2)c1CSc1ccccc1,-7,15,.,.,10
Cc1ccc(C)c(NC(=O)COC(=O)c2cc3ccccc3oc2=O)c1,5,0,.,.,-1
Cc1cccc(OCCNc2cc(N3CCN(C)CC3)ccc2[N+](=O)[O-])c1,2,6,0,1,4
O=C(Nc1ncc(Cc2ccc(SC(F)F)cc2)s1)c1ccc(OC(F)F)cc1,-8,25*,1,0,23*
O=c1ccc2[n+]([O-])c3ccc(O)cc3oc-2c1,.,.,48*,27*,.
CCN(Cc1ccccc1)S(=O)(=O)c1cn(C)cn1,-3,2,.,.,0
Cc1ccc(O)c(-c2cc(-c3ccc(F)cc3)no2)c1,-4,1,.,.,1
O=C(CCC(=O)N1CCCC1)N1CCCC1,-1,1,.,.,1
Cn1cccc1/C=N/NC(=O)c1cc2ccccc2cc1O,-8,2,.,.,1
Nc1c(C=C2C=CC(=O)C=C2)c(=O)nc2sc(CC(=O)N3CCOCC3)nn12,-3,1,.,.,0
COc1cc(/C=C2/SC(=S)N(Cc3ccccc3)C2=O)cc(Cl)c1O,-23,65*,.,.,70*
O=C(Nc1cccc(Cl)c1)Nc1csc([N+](=O)[O-])c1,-8,8,19*,12*,17
